Test results as given in article PMC5700443 (Journal of Cachexia, Sarcopenia and Muscle, 2017).

Tests used:
[1] = test system: MuRF1 mRNA expression in C2C12 myotubes; assay: MuRF1 mRNA expression in dexamethasone-treated myotubes; type: cell-based, Murine; details: DEX 10 μmol/L, 24 h
How it was run: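 Differentiated C2C12 myotubes (2% horse serum) were pre-treated for 2 h with test compound (0.1–10 μmol/L, DMSO) or DMSO alone before dexamethasone. Total RNA was reverse-transcribed with random hexamers. Quantitative RT-PCR used a LightCycler with FRET detection. MuRF1 was normalised to hypoxanthine phosphoribosyltransferase mRNA (60°C annealing). Mean ± SEM; one-way ANOVA, Bonferroni.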

[2] = test system: C57BL/6 mice with MCT-induced cardiac cachexia; type: in vivo; details: MCT 600 mg/kg weekly, 6 weeks
[3] = test system: diaphragm muscle of MCT-treated C57BL/6 mice; assay: In vitro contractile function of diaphragm muscle bundles from treated mice; type: in vivo; details: MCT 600 mg/kg weekly, 6 weeks, vs sham
How it was run: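 C57BL/6 mice (8 weeks) got MCT or saline s.c.; compound was given at 0.1% w/w in chow from 1 week before MCT. Diaphragm bundles at optimal length in buffer pH ~7.4 (95% O2–5% CO2, ~22°C) were equilibrated 15 min, then force–frequency tested (1–300 Hz) plus isotonic loads. Specific force N/cm2 (density 1.06), velocity Lo/s, power = velocity × force; n = 16/group.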

Structure (SMILES)	increase in MuRF1 mRNA expression relative to untreated cells [1]	body weight loss ([2]; normal chow (sham gained 7.9 ± 0.8%))	lower TA fibre CSA ([2]; vs sham)	reduction in TA muscle weight ([2]; vs sham)	effect on isometric forces [3]	reduction of peak power [3]	reduction of peak shortening velocity [3]
C[C@@H]1C[C@H]2[C@@H]3CCC4=CC(=O)C=C[C@]4(C)[C@@]3(F)[C@@H](O)C[C@]2(C)[C@@]1(O)C(=O)CO [Dexamethasone, dexamethasone]	approximately 2 fold						
C[C@H]1C(=O)O[C@@H]2CCN3CC=C(COC(=O)[C@](C)(O)[C@]1(C)O)[C@H]23 [MCT, monocrotaline]		0.7 ± 0.6%	~ 20%	~ 10%	no significant effects	~ 20%	~ 20%
